Results reported in ChEMBL document CHEMBL1641377, “Discovery of novel, potent, selective, and orally active human glucagon receptor antagonists containing a pyrazole core” (Bioorg Med Chem Lett, 2011).
The source made the active and inactive calls. No cut-off for these calls is given here.

Key:
[1] = target: T1, Glucagon receptor (Homo sapiens, UniProt P47871); assay: Displacement of [125I]glucagon from human GCGR expressed in CHO cells; type: cell-based
How it was run: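 Binding inhibition of 125I-glucagon to human GCGR expressed in CHO cell membranes; IC50 reported, n given where replicated.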

[2] = target: T1, Glucagon receptor; assay: Antagonist activity at human GCGR expressed in CHO cells assessed as inhibition of glucagon-induced cAMP accumulation; type: functional, cell-based
How it was run: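 Inhibition of glucagon-induced cAMP accumulation in CHO cells transfected with human GCGR; IC50 derived, n given where replicated.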

[3] = target: T2, Gastric inhibitory polypeptide receptor (Homo sapiens, UniProt P48546); assay: Antagonist activity at human GIPR expressed in CHO cells assessed as inhibition of glucagon-induced cAMP accumulation; type: functional, cell-based
T2 sequence (P48546 whole entry): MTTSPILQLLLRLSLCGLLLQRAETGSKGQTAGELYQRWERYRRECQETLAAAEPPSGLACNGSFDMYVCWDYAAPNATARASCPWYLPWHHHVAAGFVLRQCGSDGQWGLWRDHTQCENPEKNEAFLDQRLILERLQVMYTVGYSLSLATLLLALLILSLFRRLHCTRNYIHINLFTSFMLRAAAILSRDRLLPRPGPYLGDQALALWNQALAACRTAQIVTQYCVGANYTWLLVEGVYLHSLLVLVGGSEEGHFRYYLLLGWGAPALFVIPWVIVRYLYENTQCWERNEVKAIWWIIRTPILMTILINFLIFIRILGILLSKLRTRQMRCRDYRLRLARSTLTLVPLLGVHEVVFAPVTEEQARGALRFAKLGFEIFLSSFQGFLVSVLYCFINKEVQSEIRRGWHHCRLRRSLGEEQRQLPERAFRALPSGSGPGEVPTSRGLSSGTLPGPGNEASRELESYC

[4] = Blood clearance in po dosed mouse; type: ADME, organism-based
[5] = Half life in po dosed mouse; type: ADME, organism-based; details: in vivo
[6] = test system: Mus musculus; assay: Dose normalized AUC in po dosed mouse; type: ADME, organism-based; details: in vivo
[7] = target: T3, Gastric inhibitory polypeptide receptor (Homo sapiens) (UniProt P48546); assay: Antagonist activity at human GIPR expressed in CHO cells assessed as inhibition of glucagon-induced cAMP accumulation at 10 uM; type: functional, cell-based
T3 sequence (whole entry): T2 sequence (P48546 whole entry)

[8] = test system: Mus musculus; assay: Antidiabetic activity in transgenic mouse expressing human GCGR assessed as inhibition of glucagon-induced blood glucose excursion at 30 mg/kg, po administered 60 mins before glucagon challenge measured after 48 mins; type: functional, organism-based; parameters: dose 30 mg/kg
How it was run: (§1)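 hGCGR transgenic mice (only functional receptor is human GCGR), 9 per group, given compound orally, then glucagon 15 µg/kg IP 60 min later (one arm dosed 30 mpk three hours before challenge); blood glucose monitored at 12, 24, 36 and 48 min after glucagon.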

[9] = test system: Mus musculus; assay: Antidiabetic activity in transgenic mouse expressing human GCGR assessed as inhibition of glucagon-induced blood glucose excursion at 10 mg/kg, po administered 60 mins before glucagon challenge measured after 48 mins; type: functional, organism-based; parameters: dose 10 mg/kg; how it was run: as §1

T1 sequence (P47871 whole entry): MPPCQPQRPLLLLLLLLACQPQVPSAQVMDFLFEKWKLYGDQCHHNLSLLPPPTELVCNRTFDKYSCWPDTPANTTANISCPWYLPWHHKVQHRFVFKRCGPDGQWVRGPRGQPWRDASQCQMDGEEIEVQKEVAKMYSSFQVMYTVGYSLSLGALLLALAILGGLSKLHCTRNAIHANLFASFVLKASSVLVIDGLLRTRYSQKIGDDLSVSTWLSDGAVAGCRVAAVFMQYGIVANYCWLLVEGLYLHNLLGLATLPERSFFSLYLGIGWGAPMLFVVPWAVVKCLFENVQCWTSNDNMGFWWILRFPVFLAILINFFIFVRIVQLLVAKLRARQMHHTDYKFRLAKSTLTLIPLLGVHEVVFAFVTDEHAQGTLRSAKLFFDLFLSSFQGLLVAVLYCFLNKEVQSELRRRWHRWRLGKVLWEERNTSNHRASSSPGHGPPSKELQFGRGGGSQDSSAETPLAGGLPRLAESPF

Row | SMILES | IC50 [1] [nM] | IC50 [3] [nM] | inhibition [7] [%] | also measured
1 | O=C(Nc1nn[nH]n1)c1ccc(Cn2nc(-c3ccc(OC(F)(F)F)cc3)cc2C2CCCCC2)cc1 | 120 | 2100 | – | IC50 [2]: 160 nM; CL/F [4]: 8.2 mL/min/kg; half-life [5]: 2.7 h; AUC [6]: 1.5 µM·kg·h/mg
2 | O=C(O)CCNC(=O)c1ccc(Cc2cc(-c3ccc(OC(F)(F)F)cc3)nn2C2CCCCC2)cc1 | 2900 | – | 39 | –
3 | O=C(Nc1nn[nH]n1)c1ccc(Cn2nc(-c3cc(Cl)cc(Cl)c3)cc2-c2ccc(OC(F)(F)F)cc2)cc1 | – | – | – | inhibition [8]: Active; inhibition [9]: inactive
4 | O=C(O)CCNC(=O)c1ccc(Cn2nc(-c3ccc(OC(F)(F)F)cc3)cc2C2CCCCC2)cc1 | 3800 | 2800 | – | –
5 | O=C(NCc1nnn[nH]1)c1ccc(Cn2nc(-c3cc(Cl)cc(Cl)c3)cc2-c2ccc(OC(F)(F)F)cc2)cc1 | 120 | > 10000 | – | –
6 | O=C(Nc1nn[nH]n1)c1ccc(Cc2cnn(-c3ccc(OC(F)(F)F)cc3)c2C2CCCCC2)cc1 | 16000 | > 20000 | – | –
7 | O=C(Nc1nn[nH]n1)c1ccc(Cn2nc(C3CCCCC3)cc2-c2ccc(OC(F)(F)F)cc2)cc1 | 810 | 910 | – | –
8 | CC(c1ccc(Cl)cc1)c1cc(-c2ccc(OC(F)(F)F)cc2)nn1Cc1ccc(C(=O)Nc2nn[nH]n2)cc1 (stereo unspecified) | 520 | – | 21 | –
9 | CN(CCC(=O)O)C(=O)c1ccc(Cn2nc(-c3ccc(OC(F)(F)F)cc3)cc2-c2ccc(OC(F)(F)F)cc2)cc1 | 7200 | – | 9 | –
10 | O=C(Nc1nn[nH]n1)c1cccc(Cn2nc(-c3ccc(OC(F)(F)F)cc3)cc2-c2ccc(OC(F)(F)F)cc2)c1 | 1100 | – | 2 | –
11 | O=C(Nc1nnn[nH]1)c1ccc(Cn2nc(-c3ccc(OC(F)(F)F)cc3)cc2-c2cc(Cl)cc(Cl)c2)cc1 | 36 | 3000 | – | IC50 [2]: 35 nM
12 | O=C(O)CNC(=O)c1cccc(Cn2nc(-c3ccc(OC(F)(F)F)cc3)cc2-c2ccc(OC(F)(F)F)cc2)c1 | 2900 | – | 34 | –
13 | O=C(O)CCNC(=O)c1ccc(Cc2cc(-c3ccc(OC(F)(F)F)cc3)n(C3CCCCC3)n2)cc1 | 1700 | – | – | –
14 | CS(=O)(=O)c1ccc(-c2cc(-c3ccc(OC(F)(F)F)cc3)n(Cc3ccc(C(=O)NCCC(=O)O)cc3)n2)cc1 | 2700 | – | 43 | –
15 | O=C(O)CCNC(=O)c1cccc(Cn2nc(-c3ccc(OC(F)(F)F)cc3)cc2-c2ccc(OC(F)(F)F)cc2)c1 | 330 | – | 73 | –
16 | O=C(O)CCNC(=O)c1ccc(Cc2cnn(-c3ccc(OC(F)(F)F)cc3)c2C2CCCCC2)cc1 | 7200 | > 25000 | – | –
17 | O=C(O)CCCNC(=O)c1cccc(Cn2nc(-c3ccc(OC(F)(F)F)cc3)cc2-c2ccc(OC(F)(F)F)cc2)c1 | 1100 | – | 49 | –
18 | CC(C)(C)[C@H]1CC[C@H](N(Cc2ccc(C(=O)NCCC(=O)O)cc2)C(=O)Nc2ccc(OC(F)(F)F)cc2)CC1 | 21 | 1300 | – | IC50 [2]: 140 nM
19 | CS(=O)(=O)c1ccc(-c2cc(-c3ccc(OC(F)(F)F)cc3)nn2Cc2ccc(C(=O)NCCC(=O)O)cc2)cc1 | 1200 | – | 31 | –
20 | CC(c1ccc(Cl)cc1)c1cc(-c2ccc(OC(F)(F)F)cc2)n(Cc2ccc(C(=O)NCCC(=O)O)cc2)n1 (stereo unspecified) | 2400 | – | 0 | –
21 | O=C(Nc1nn[nH]n1)c1ccc(Cc2cc(-c3ccc(OC(F)(F)F)cc3)nn2C2CCCCC2)cc1 | 4200 | – | 42 | –
22 | O=C(Nc1nn[nH]n1)c1ccc(Cc2cc(-c3ccc(OC(F)(F)F)cc3)n(C3CCCCC3)n2)cc1 | 2900 | – | 50 | –

Row | SMILES | IC50 [1] [nM] | IC50 [3] [nM] | inhibition [7] [%] | also measured
23 | O=C(O)CCCNC(=O)c1ccc(Cn2nc(-c3ccc(OC(F)(F)F)cc3)cc2-c2ccc(OC(F)(F)F)cc2)cc1 | 1100 | – | 15 | –
24 | CS(=O)(=O)c1ccc(-c2cc(-c3ccc(OC(F)(F)F)cc3)nn2Cc2ccc(C(=O)Nc3nnn[nH]3)cc2)cc1 | 220 | – | – | –
25 | CC(c1ccc(C(=O)NCCC(=O)O)cc1)n1nc(-c2ccc(OC(F)(F)F)cc2)cc1-c1ccc(OC(F)(F)F)cc1 (stereo unspecified) | 250 | – | 46 | –
26 | CC(c1ccc(Cl)cc1)c1cc(-c2ccc(OC(F)(F)F)cc2)nn1Cc1ccc(C(=O)NCCC(=O)O)cc1 (stereo unspecified) | 730 | – | 22 | –
27 | O=C(O)CCNC(=O)c1ccc(Cc2cn(-c3ccc(OC(F)(F)F)cc3)nc2C2CCCCC2)cc1 | 1200 | 7400 | – | –
28 | O=C(O)CNC(=O)c1ccc(Cn2nc(-c3ccc(OC(F)(F)F)cc3)cc2-c2ccc(OC(F)(F)F)cc2)cc1 | 3000 | – | -3 | IC50 [2]: 1300 nM
29 | O=C(NCc1nn[nH]n1)c1ccc(Cn2nc(-c3cc(Cl)cc(Cl)c3)cc2-c2ccc(OC(F)(F)F)cc2)cc1 | – | – | – | inhibition [9]: inactive
30 | CS(=O)(=O)c1ccc(-c2cc(-c3ccc(OC(F)(F)F)cc3)n(Cc3ccc(C(=O)Nc4nnn[nH]4)cc3)n2)cc1 | 570 | – | – | –
31 | O=C(Nc1nnn[nH]1)c1ccc(Cc2cn(-c3ccc(OC(F)(F)F)cc3)nc2C2CCCCC2)cc1 | 5300 | > 10000 | – | –
32 | CC(C)(C)[C@H]1CC[C@H](N(Cc2ccc(C(=O)Nc3nn[nH]n3)cc2)C(=O)Nc2ccc(OC(F)(F)F)cc2)CC1 | 3.2 | 45 | – | IC50 [2]: 46 nM
33 | O=C(O)CCNC(=O)c1ccc(Cn2nc(-c3ccc(OC(F)(F)F)cc3)cc2-c2ccc(OC(F)(F)F)cc2)cc1 | 490 | – | – | IC50 [2]: 370 nM
34 | CS(=O)(=O)c1ccc(-c2cc(-c3ccc(OC(F)(F)F)cc3)n(Cc3ccc(C(=O)Nc4nn[nH]n4)cc3)n2)cc1 | – | – | 45 | –
35 | O=C(NC[C@@H](O)C(=O)O)c1ccc(Cn2nc(-c3cc(Cl)cc(Cl)c3)cc2-c2ccc(OC(F)(F)F)cc2)cc1 | 28 | > 25000 | – | –
36 | CC(C)(C)[C@H]1CC[C@H](c2cc(-c3ccc(OC(F)(F)F)cc3)nn2Cc2ccc(C(=O)NCCC(=O)O)cc2)CC1 | 480 | – | 6 | –
37 | CS(=O)(=O)c1ccc(-c2cc(-c3ccc(OC(F)(F)F)cc3)nn2Cc2ccc(C(=O)Nc3nn[nH]n3)cc2)cc1 | – | – | 36 | –
38 | CC(C)(C)[C@H]1CC[C@H](c2cc(-c3ccc(OC(F)(F)F)cc3)nn2Cc2ccc(C(=O)Nc3nnn[nH]3)cc2)CC1 | 63 | 5700 | – | IC50 [2]: 170 nM
39 | CC(c1ccc(Cl)cc1)c1cc(-c2ccc(OC(F)(F)F)cc2)n(Cc2ccc(C(=O)Nc3nn[nH]n3)cc2)n1 (stereo unspecified) | 430 | – | 20 | –
40 | CC(c1ccc(C(=O)Nc2nnn[nH]2)cc1)n1nc(-c2ccc(OC(F)(F)F)cc2)cc1-c1ccc(OC(F)(F)F)cc1 (stereo unspecified) | 130 | 6000 | – | –
41 | O=C(Nc1nn[nH]n1)c1ccc(Cn2nc(-c3ccc(OC(F)(F)F)cc3)cc2-c2ccc(OC(F)(F)F)cc2)cc1 | 43 | – | 46 | IC50 [2]: 47 nM; inhibition [8]: Active; inhibition [9]: Active
42 | O=C(O)CCNC(=O)c1ccc(Cn2nc(-c3ccc(OC(F)(F)F)cc3)cc2-c2cc(Cl)cc(Cl)c2)cc1 | 95 | – | 21 | IC50 [2]: 230 nM
43 | CC(C)(C)[C@H]1CC[C@H](c2cc(-c3ccc(OC(F)(F)F)cc3)nn2Cc2ccc(C(=O)Nc3nn[nH]n3)cc2)CC1 | – | – | – | inhibition [8]: Active; inhibition [9]: Active
44 | O=C(Nc1nnn[nH]1)c1ccc(Cn2nc(-c3cc(Cl)cc(Cl)c3)cc2-c2ccc(OC(F)(F)F)cc2)cc1 | 39 | 7100 | – | IC50 [2]: 44 nM
